Results of several laboratories.

SMILES	target or system	assay	test system	setting	measurement	value
Nn1nnc2ccccc21	Cytochrome P450 2E1 (CYP2E1, Homo sapiens, UniProt P05181)	enzyme activity, inhibitor, HPLC			IC50	37.7 µM
O=c1[nH]c2sc(-c3ccc(Cl)cc3)cc2c(=O)n1O	HFF	cell growth or viability, MTS		10 µM, 7 days	viability	101%
CC(C)(C)NC(=O)CN1C(=O)Cc2c([nH]c3ccc(Br)cc23)-c2ccc(Cl)cc21	J774	cell growth or viability, WST-1		24 h	CC50	≥ 100 µM
O=c1[nH]c2sc3c(c2c(=O)n1O)CCNC3	HFF	cell growth or viability, MTS		10 µM, 7 days	viability	107%
CN(C(=O)n1cnc(-c2ccc[n+]([O-])c2)c1)C1CCCCC1			male cynomolgus monkey, plasma	oral, 0.1 mg/kg	Cmax	37.1 ng/mL
O=c1[nH]c2scc(-c3ccccc3)c2c(=O)n1O	HFF	cell growth or viability, MTS		10 µM, 7 days	viability	90%
Nc1ccc(C=Cc2ccc([125I])cc2)cc1			Swiss mouse, brain	intravenous, 5 µCi, 2 min	tracer uptake	2.29 %ID/g
Cn1ccc(COc2cnc(C(N)=O)cc2-c2ccc(O[11CH3])cc2F)n1			male mouse, pancreas	intravenous, 2.5 MBq, 1 h	tracer uptake	5.87 %ID/g
O=C(CN1C(=O)Cc2c([nH]c3ccc(Br)cc23)-c2ccc(Cl)cc21)N1CCOCC1	J774	cell growth or viability, WST-1		24 h	CC50	≤ 10 µM
CC1COc2ccccc2N1C(=O)C(Cl)Cl (stereo not shown)		metabolic stability	male monkey, liver microsomes	5 µM, pH 7.4	microsomal CLint	900 µL/min/mg
O=C(CCCCCCC(=O)Nc1ccc(CC[18F])cc1)NO			male nude mouse, stomach	intravenous, 2 h, tumour-bearing	tracer uptake	1 %ID/g
O=C(CN1C(=O)Cc2c([nH]c3ccc(Br)cc23)-c2ccc(Cl)cc21)N1CCCC1	J774	cell growth or viability, WST-1		24 h	CC50	≤ 100 µM
O=c1[nH]c2cc(-c3ccc(F)cc3)sc2c(=O)n1O	HFF	cell growth or viability, MTS		10 µM, 7 days	viability	61%
